According to ChEMBL document CHEMBL4765336, “Discovery of coumarin derivatives as potent and selective cyclin-dependent kinase 9 (CDK9) inhibitors with high antitumour activity” (Eur J Med Chem, 2020):
pIC50: −log10 of the molar value.

Columns and labels:
[1] = Metabolic stability in rat liver microsomes assessed as half life at 1 uM incubated up to 60 mins in presence of NADPH by LC-MS/MS analysis; format: ADME, Microsome
Summary of the method: (§1)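 Liver microsomes (0.5 mg/mL) incubated at 37 °C with compound at 1.0 μM final, 3 mM MgCl2 and 1 mM NADPH in 100 mM PBS pH 7.4. Samples taken at 0, 5, 15, 30, 60 min; remaining parent measured by LC-MS/MS. k = −slope, T1/2 = 0.693/k, CLint = k/microsomal protein concentration. Midazolam served as control.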

MOLM-13 = test: Antiproliferative activity against human MOLM-13 cells assessed as inhibition of cell growth incubated for 72 hrs by Celltiter-Glo luminescent assay; format: functional, cell-based; conditions: MOLM-13, 72 h
Summary of the method: (§2)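 Cells seeded in growth medium and held overnight at 37 °C; medium-only wells served as background. DMSO stocks were diluted in medium to 3× final and added; cells incubated 72 h at 37 °C, 5% CO2. Viability read by CellTiter-Glo luminescence after 60 min at room temperature. IC50 from curve fit, mean of duplicate.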

NCI-H460 = test: Antiproliferative activity against human NCI-H460 cells assessed as inhibition of cell growth incubated for 72 hrs by Celltiter-Glo luminescent assay; format: functional, cell-based; conditions: NCI-H460, 72 h; summary of the method: as §2
CDK2/Cyclin A2 = CDK2/Cyclin A2 (Homo sapiens, UniProt P24941); test: Inhibition of CDK2/Cyclin A (unknown origin) preincubated for 20 mins followed by ATP addition and measured after 120 mins in presence of [33P-gamma] ATP by hotspot kinase assay; format: protein-complex assay
Summary of the method: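 Radiometric filter-binding assay: kinase and substrate in 20 mM Hepes pH 7.5, 10 mM MgCl2, 1 mM EGTA, 0.02% Brij35, 0.02 mg/mL BSA, 0.1 mM Na3VO4, 2 mM DTT, 1% DMSO. Compound (top 1/10/27 μM, 3-fold serial dilutions) preincubated 20 min at 25 °C. ATP plus [γ-33P]ATP added to 10 μM final, reacted 120 min at 25 °C. IC50 from curve fit, duplicate mean.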

A549 = test: Antiproliferative activity against human A549 cells assessed as inhibition of cell growth incubated for 72 hrs by Celltiter-Glo luminescent assay; format: functional, cell-based; conditions: A549, 72 h; summary of the method: as §2
[2] = Metabolic stability in human liver microsomes assessed as half life at 1 uM incubated up to 60 mins in presence of NADPH by LC-MS/MS analysis; format: ADME, Microsome; summary of the method: as §1
A-375 = test: Antiproliferative activity against human A-375 cells assessed as inhibition of cell growth incubated for 72 hrs by Celltiter-Glo luminescent assay; format: functional, cell-based; conditions: A-375, 72 h; summary of the method: as §2
[3] = Metabolic stability in rat liver microsomes assessed as intrinsic clearance at 1 uM incubated up to 60 mins in presence of NADPH by LC-MS/MS analysis; format: ADME, Microsome; conditions: read-out: CLH; summary of the method: as §1
[4] = Metabolic stability in dog liver microsomes assessed as intrinsic clearance at 1 uM incubated up to 60 mins in presence of NADPH by LC-MS/MS analysis; format: ADME, Canis lupus familiaris, Microsome; conditions: read-out: CLH; summary of the method: as §1
[5] = Metabolic stability in dog liver microsomes assessed as half life at 1 uM incubated up to 60 mins in presence of NADPH by LC-MS/MS analysis; format: ADME, Canis lupus familiaris, Microsome; summary of the method: as §1
NCI-N87 = test: Antiproliferative activity against human NCI-N87 cells assessed as inhibition of cell growth incubated for 72 hrs by Celltiter-Glo luminescent assay; format: functional, cell-based; conditions: NCI-N87, 72 h; summary of the method: as §2
MDA-MB-231 = test: Antiproliferative activity against human MDA-MB-231 cells assessed as inhibition of cell growth incubated for 72 hrs by Celltiter-Glo luminescent assay; format: functional, cell-based; conditions: MDA-MB-231, 72 h; summary of the method: as §2
CDK9/cyclin T1 = CDK9/cyclin T1 (Homo sapiens, UniProt P50750); test: Inhibition of CDK9/Cyclin T1 (unknown origin) preincubated for 20 mins followed by ATP addition and measured after 120 mins in presence of [33P-gamma] ATP by hotspot kinase assay; format: protein-complex assay
Sequence of CDK9/cyclin T1 (O60563 whole entry): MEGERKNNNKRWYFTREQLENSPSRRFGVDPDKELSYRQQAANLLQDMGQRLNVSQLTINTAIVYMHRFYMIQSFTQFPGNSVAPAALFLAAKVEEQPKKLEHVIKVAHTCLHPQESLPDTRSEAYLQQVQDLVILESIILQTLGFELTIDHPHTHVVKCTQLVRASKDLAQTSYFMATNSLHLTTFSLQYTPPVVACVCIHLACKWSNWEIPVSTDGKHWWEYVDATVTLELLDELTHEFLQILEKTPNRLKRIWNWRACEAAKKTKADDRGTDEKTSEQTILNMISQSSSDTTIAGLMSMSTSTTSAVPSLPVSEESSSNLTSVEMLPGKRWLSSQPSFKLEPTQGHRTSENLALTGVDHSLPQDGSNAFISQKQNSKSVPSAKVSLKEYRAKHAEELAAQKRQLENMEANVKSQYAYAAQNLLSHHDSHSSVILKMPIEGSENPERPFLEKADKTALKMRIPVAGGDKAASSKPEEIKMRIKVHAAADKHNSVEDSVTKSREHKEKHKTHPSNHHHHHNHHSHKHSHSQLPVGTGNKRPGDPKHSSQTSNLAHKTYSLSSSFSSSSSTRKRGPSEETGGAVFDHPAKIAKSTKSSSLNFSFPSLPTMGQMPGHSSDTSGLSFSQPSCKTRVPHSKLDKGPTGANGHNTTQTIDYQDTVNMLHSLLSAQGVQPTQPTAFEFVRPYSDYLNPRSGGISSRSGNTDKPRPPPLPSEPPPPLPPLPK
Sequence of CDK9/cyclin T1 (P50750 whole entry): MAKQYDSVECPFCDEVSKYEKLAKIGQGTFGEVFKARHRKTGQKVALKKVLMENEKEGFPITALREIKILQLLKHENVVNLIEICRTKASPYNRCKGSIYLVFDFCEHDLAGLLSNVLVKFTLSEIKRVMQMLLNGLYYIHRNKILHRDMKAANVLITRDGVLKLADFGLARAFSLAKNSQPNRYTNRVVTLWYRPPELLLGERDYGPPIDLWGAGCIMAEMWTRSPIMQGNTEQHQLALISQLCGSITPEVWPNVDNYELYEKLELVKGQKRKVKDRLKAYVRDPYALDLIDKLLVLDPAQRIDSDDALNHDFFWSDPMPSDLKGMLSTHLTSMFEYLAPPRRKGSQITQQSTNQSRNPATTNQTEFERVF

[6] = Metabolic stability in monkey liver microsomes assessed as intrinsic clearance at 1 uM incubated up to 60 mins in presence of NADPH by LC-MS/MS analysis; format: ADME, Macaca mulatta, Microsome; conditions: rhesus monkey, read-out: CLH; summary of the method: as §1
PANC-1 = test: Antiproliferative activity against human PANC-1 cells assessed as inhibition of cell growth incubated for 72 hrs by Celltiter-Glo luminescent assay; format: functional, cell-based; conditions: PANC-1, 72 h; summary of the method: as §2
SW-620 = test: Antiproliferative activity against human SW-620 cells assessed as inhibition of cell growth incubated for 72 hrs by Celltiter-Glo luminescent assay; format: functional, cell-based; conditions: SW-620, 72 h; summary of the method: as §2
HCT-116 = test: Antiproliferative activity against human HCT-116 cells assessed as inhibition of cell growth incubated for 72 hrs by Celltiter-Glo luminescent assay; format: functional, cell-based; conditions: HCT-116, 72 h; summary of the method: as §2
[7] = Metabolic stability in monkey liver microsomes assessed as half life at 1 uM incubated up to 60 mins in presence of NADPH by LC-MS/MS analysis; format: ADME, Macaca mulatta, Microsome; conditions: rhesus monkey; summary of the method: as §1
BXPC-3 = test: Antiproliferative activity against human BxPC3 cells assessed as inhibition of cell growth incubated for 72 hrs by Celltiter-Glo luminescent assay; format: functional, cell-based; conditions: BXPC-3, 72 h; summary of the method: as §2
HepG2 = test: Antiproliferative activity against human HepG2 cells assessed as inhibition of cell growth incubated for 72 hrs by Celltiter-Glo luminescent assay; format: functional, cell-based; conditions: HepG2, 72 h; summary of the method: as §2
MV4-11 = test: Antiproliferative activity against human MV4-11 cells assessed as inhibition of cell growth incubated for 72 hrs by Celltiter-Glo luminescent assay; format: functional, cell-based; conditions: MV4-11, 72 h; summary of the method: as §2
MIA PaCa-2 = test: Antiproliferative activity against human MIA PaCa-2 cells assessed as inhibition of cell growth incubated for 72 hrs by Celltiter-Glo luminescent assay; format: functional, cell-based; conditions: MIA PaCa-2, 72 h; summary of the method: as §2
[8] = Metabolic stability in human liver microsomes assessed as intrinsic clearance at 1 uM incubated up to 60 mins in presence of NADPH by LC-MS/MS analysis; format: ADME, Microsome; conditions: read-out: CLH; summary of the method: as §1

half-life at 1 µM [1]: 9.61 min | pIC50 (MOLM-13): 6.59 | pIC50 (NCI-H460): 5.67 | pIC50 (CDK2/Cyclin A2): 5.88 | pIC50 (A549): 5.63 | half-life at 1 µM [2]: 33.5 min | pIC50 (A-375): 6.02 | microsomal CLint at 1 µM [3]: 144 µL/min/mg | microsomal CLint at 1 µM [4]: 98.3 µL/min/mg | half-life at 1 µM [5]: 14.1 min | pIC50 (MDA-MB-231): 5.80 | pIC50 (CDK9/cyclin T1): 8.06 | microsomal CLint at 1 µM [6]: 62.5 µL/min/mg | pIC50 (PANC-1): 5.73 | pIC50 (SW-620): 5.57 | pIC50 (HCT-116): 6.18 | half-life at 1 µM [7]: 22.2 min | pIC50 (BXPC-3): 6.04 | pIC50 (HepG2): 6.25 | pIC50 (MV4-11): 6.60 | pIC50 (MIA PaCa-2): 5.80 | microsomal CLint at 1 µM [8]: 41.4 µL/min/mg
Compound: COc1cc(F)ccc1-c1ccnc(Nc2ccc3c(N4CCOCC4)c(C(C)=O)c(=O)oc3c2)n1
pIC50 (NCI-N87): 5.45
